Measurements: ChEMBL document CHEMBL3045051 (Med Chem Res, 2011)
Calls of active or inactive are those of the source. The calls are words filed in the database; no cut-off is given here.

Tests used:
[1] = system: Mammalian orthoreovirus 1; assay: Antiviral activity against Mammalian orthoreovirus 1 infected VERO cells assessed as inhibition of virus-induced cytopathicity; type: functional, organism-based
Outline: (§1)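 Confluent monolayers (feline kidney Crandell, Vero, HEL or HeLa, as named for each virus) were infected with 100 CCID50 of virus and allowed to adsorb for 1 h. Unbound virus was then removed, and cultures were incubated with test compound in serial dilutions (200, 40, 8 … µM). Cytopathicity was scored once untreated infected controls reached complete cytopathic effect.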

Punta Toro virus = assay: Antiviral activity against Punta Toro virus infected Hela cells assessed as inhibition of virus-induced cytopathicity; type: functional, organism-based
[2] = Antioxidant activity assessed as inhibition of AAPH-induced lipid peroxidation at 1 X 10^-5 M; type: functional
Human respirovirus 3 = assay: Antiviral activity against Human parainfluenza virus 3 infected Vero cells assessed as inhibition of virus-induced cytopathicity; type: functional, organism-based; outline: as §1
Human alphaherpesvirus 1 = assay: Antiviral activity against […] 1 KOS infected in human HEL cells assessed as inhibition of virus-induced cytopathicity; type: functional, organism-based; outline: as §1
[3] = system: Radical scavenging activity; assay: Antioxidant activity assessed as DPPH radical scavenging activity at 1 X 10^-4 M after 20 min; type: functional
Outline: (§2)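 Test compound was mixed with DPPH (0.05 and 0.1 mM) in ethanol. Absorbance at 517 nm was read after 20 and 60 min and compared with the NDGA standard, with ethanol as control. Each experiment was run at least in triplicate, and the SD of absorbance was <10% of the mean.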

Human alphaherpesvirus 2 = assay: Antiviral activity against Human herpesvirus 2 strain G infected human HEL cells assessed as inhibition of virus-induced cytopathicity; type: functional, organism-based; outline: as §1
Coxsackievirus B4 [4] = assay: Antiviral activity against Human coxsackievirus B4 infected human HeLa cells assessed as inhibition of virus-induced cytopathicity; type: functional, organism-based; outline: as §1
[5] = system: Radical scavenging activity; assay: Antioxidant activity assessed as DPPH radical scavenging activity at 1 X 10^-4 M after 60 min; type: functional; outline: as §2
Sindbis virus = assay: Antiviral activity against Sindbis virus infected Hela cells assessed as inhibition of virus-induced cytopathicity; type: functional, organism-based
[6] = system: Vesicular stomatitis virus; assay: Antiviral activity against Vesicular stomatitis virus infected HEL cells assessed as inhibition of virus-induced cytopathicity; type: functional, organism-based
[7] = system: Radical scavenging activity; assay: Antioxidant activity assessed as DPPH radical scavenging activity at 5 X 10^-5 M after 20 min; type: functional; outline: as §2
Influenza A virus = assay: Antiviral activity against Unidentified Influenza A virus (H1N2) infected MDCK cells assessed as inhibition of virus-induced cytopathicity; type: functional, organism-based
Coxsackievirus B4 [8] = assay: Antiviral activity against Human coxsackievirus B4 infected VERO cells assessed as inhibition of virus-induced cytopathicity; type: functional, organism-based; outline: as §1
Vaccinia virus = assay: Antiviral activity against Vaccinia virus infected human HEL cells assessed as inhibition of virus-induced cytopathicity; type: functional, organism-based; conditions: Orthopoxvirus vaccinia
Feline coronavirus = assay: Antiviral activity against Feline coronavirus infected feline kidney crandell cells assessed as inhibition of virus-induced cytopathicity; type: functional, organism-based; outline: as §1
[9] = Antioxidant activity assessed as inhibition of AAPH-induced lipid peroxidation at 1 X 10^-4 M; type: functional
[10] = biological target: T1, Seed linoleate 13S-lipoxygenase-1 (Glycine max) (UniProt P08170); assay: Inhibition of Glycine max (soybean) lipoxygenase using sodium linoleate as substrate at 1 X 10^-4
T1 sequence (whole entry): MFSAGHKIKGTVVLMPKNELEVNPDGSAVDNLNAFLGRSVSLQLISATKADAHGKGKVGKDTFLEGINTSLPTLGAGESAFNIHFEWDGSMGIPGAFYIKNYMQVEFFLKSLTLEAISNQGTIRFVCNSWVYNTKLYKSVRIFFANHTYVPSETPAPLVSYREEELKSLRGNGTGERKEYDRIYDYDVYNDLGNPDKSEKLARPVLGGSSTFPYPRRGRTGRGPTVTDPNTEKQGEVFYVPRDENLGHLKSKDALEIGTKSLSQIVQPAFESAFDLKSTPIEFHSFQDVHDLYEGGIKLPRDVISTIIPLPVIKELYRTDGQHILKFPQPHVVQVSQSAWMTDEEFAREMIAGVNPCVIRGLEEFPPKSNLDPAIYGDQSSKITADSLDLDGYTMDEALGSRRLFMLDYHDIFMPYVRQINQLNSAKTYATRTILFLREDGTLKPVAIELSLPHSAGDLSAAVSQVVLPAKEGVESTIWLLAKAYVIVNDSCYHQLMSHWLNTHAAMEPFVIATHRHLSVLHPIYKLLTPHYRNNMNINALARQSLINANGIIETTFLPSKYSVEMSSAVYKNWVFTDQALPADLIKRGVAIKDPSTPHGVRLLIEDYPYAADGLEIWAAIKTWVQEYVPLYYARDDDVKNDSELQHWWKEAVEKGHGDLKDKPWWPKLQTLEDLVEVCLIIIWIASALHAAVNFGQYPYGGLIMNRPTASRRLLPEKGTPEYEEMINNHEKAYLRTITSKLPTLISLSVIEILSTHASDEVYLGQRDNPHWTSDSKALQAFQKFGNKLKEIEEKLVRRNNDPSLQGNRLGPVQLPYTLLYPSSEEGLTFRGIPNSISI

[11] = system: Vesicular stomatitis virus; assay: Antiviral activity against Vesicular stomatitis virus infected Hela cells assessed as inhibition of virus-induced cytopathicity; type: functional, organism-based
[12] = system: Respiratory syncytial virus; assay: Antiviral activity against Respiratory syncytial virus infected human HeLa cells assessed as inhibition of virus-induced cytopathicity; type: functional, organism-based; outline: as §1
[13] = system: Radical scavenging activity; assay: Antioxidant activity assessed as DPPH radical scavenging activity at 5 X 10^-5 M after 60 min; type: functional; outline: as §2

Compound	Activity [1]	Activity (Punta Toro virus)	Activity (Human respirovirus 3)	Activity (Human alphaherpesvirus 1)	inhibition [3]	Activity (Human alphaherpesvirus 2)	Activity (Coxsackievirus B4 [4])	inhibition [5]	Activity (Sindbis virus)	Activity [6]	inhibition [7]	Activity (Influenza A virus)	Activity (Influenza A virus; H1N1)	Activity (Coxsackievirus B4 [8])	Activity (Vaccinia virus)	Activity (Feline coronavirus)	inhibition [9]	Activity [11]	Activity [12]	inhibition [13]	also measured
CCONC(=O)OC(c1ccccc1)c1cccc(C(C)C(=O)NOCC)c1 (stereo unspecified)	inactive	inactive	inactive	inactive	2.3%	inactive	inactive	1.1%	inactive	inactive	2.5%	inactive	inactive	inactive	inactive	inactive	54.5%	inactive	inactive	3.7%	inhibition [2]: inactive; inhibition [10]: 22.3%
Cc1c(C)c2c(c(C)c1O)CCC(C)(C(=O)O)O2 (stereo unspecified)	inactive	inactive	inactive	inactive	–	inactive	inactive	–	inactive	inactive	–	inactive	inactive	inactive	inactive	inactive	63%	inactive	inactive	–	–
CONC(=O)OC(c1ccccc1)c1cccc(C(C)C(=O)NOC)c1 (stereo unspecified)	inactive	inactive	inactive	inactive	1.8%	inactive	inactive	3.2%	inactive	inactive	inactive	inactive	inactive	inactive	inactive	inactive	61%	inactive	inactive	4.1%	inhibition [2]: 2.5%; inhibition [10]: 26.9%
CC(Cc1ccc(O)c(O)c1)C(C)Cc1ccc(O)c(O)c1 (stereo unspecified)	inactive	inactive	inactive	inactive	93%	inactive	inactive	97%	inactive	inactive	81%	inactive	inactive	inactive	inactive	inactive	–	inactive	inactive	83%	–
CC(C(=O)NC1CCCCC1)c1cccc(C(OC(=O)NC2CCCCC2)c2ccccc2)c1 (stereo unspecified)	inactive	inactive	inactive	inactive	inactive	inactive	inactive	inactive	inactive	inactive	2%	inactive	inactive	inactive	inactive	inactive	96.1%	inactive	inactive	3.1%	inhibition [2]: 5.4%; inhibition [10]: 22.7%
